Experimental data of several laboratories.
Lines come from different studies, so protocols differ.
FGFR3: Fibroblast growth factor receptor 3 (FGFR3, Homo sapiens, UniProt P22607)
FGFR3 G697C: Fibroblast growth factor receptor 3 (FGFR3, Homo sapiens, UniProt P22607, G697C)

`Cc1cnn2ncc(-c3ccnc(N(C)C)n3)c2c1` has a remaining binding of 100% (FGFR3; binding; 1 µM).
The remaining binding of `O=C(c1ccc(Nc2ncc(Cl)c(-c3ccc(Cl)s3)n2)cc1)N1CCC(N2CCCC2)CC1` is reported as 19% (FGFR3; binding; competition with immobilised ligand; 1 µM).
For `CC(=O)N1CCC(c2ccc(C(=O)NC(=N)N)cc2C(F)(F)F)CC1`, the remaining binding was 98% (FGFR3 G697C; cell-free assay; competition with immobilised ligand; 1 µM).
`CN(c1nccc(-c2cnn3ncccc23)n1)C1CC1` has a remaining binding of 98% (FGFR3; binding; 1 µM).
For `Cc1cc(-n2nc(Cc3cc(F)cc(C(F)(F)F)c3)nc2C)ccc1C(N)=O`, the remaining binding was 100% (FGFR3 G697C; cell-free assay; competition with immobilised ligand; 1 µM).
`Nc1ncc2c(n1)-c1c([nH]c3ccc(C#CC4CC4)cc13)CCCC2` gave a remaining binding of 95% (FGFR3; binding; competition with immobilised ligand; 1 µM).
The remaining binding of `Cc1cnc(Nc2ccc(C(=O)N3CCC(N4CCCC4)CC3)cc2)nc1-c1cc2ccccc2s1` is reported as 23% (FGFR3; binding; competition with immobilised ligand; 1 µM).
`CNC(=O)[C@@H]1CC[C@@H](n2c(-c3ccc4cnccc4c3)nc3ccc(C(=O)NCc4cccc(C(N)=O)c4)cc32)C1` gave a remaining binding of 100% (FGFR3; binding; competition with immobilised ligand; 1 µM).
`C[C@@H]1CN(c2ccc3ncc(-c4ccc5[nH]nc(C6CC6)c5c4)n3n2)C[C@H](C)O1` has a remaining binding of 100% (FGFR3; binding; competition with immobilised ligand; 50 nM).
`O=C(NCCCN1CCOCC1)c1ccc(Nc2nccc(-c3cc4ccccc4s3)n2)cc1` has a remaining binding of 94% (FGFR3; binding; competition with immobilised ligand; 1 µM).
With `c1cnn2ncc(-c3ccnc(N4CCC45COC5)n3)c2c1` the remaining binding was 100% (FGFR3; binding; 1 µM).
`O=C(NCC1CCOCC1)c1n[nH]cc1NC(=O)c1c(F)cccc1F` gave a remaining binding of 100% (FGFR3; binding; competition with immobilised ligand; 1 µM).
`CN(CCCC(F)(F)F)c1nccc(-c2cnn3ncccc23)n1` gave a remaining binding of 93% (FGFR3; binding; 1 µM).
`O=C(NCCCN1CCOCC1)c1ccc(Nc2ncc(Cl)c(-c3ccc(Cl)s3)n2)cc1` gave a remaining binding of 41% (FGFR3; binding; competition with immobilised ligand; 1 µM).
The remaining binding of `COc1ccc2cc(OCC3(C(=O)O)CN(C(=O)c4ccc(F)cc4)C3)ccc2c1` is reported as 88% (FGFR3 G697C; cell-free assay; competition with immobilised ligand; 1 µM).
`CC1CCCN1c1nccc(-c2cnn3ncccc23)n1` (centres unmarked) has a remaining binding of 100% (FGFR3; binding; 1 µM).
The remaining binding of `CCN1CCN(Cc2ccc(C(=O)Nc3ccc(C)c(Oc4ccc5c(c4)CC(=O)N5)c3)cc2C(F)(F)F)CC1` is reported as 100% (FGFR3; binding; competition with immobilised ligand; 1 µM).
The remaining binding of `COc1cnc(Nc2cccc(S(N)(=O)=O)c2)nc1N1CCN(c2ccccc2)C(=O)C1` is reported as 100% (FGFR3; binding; competition with immobilised ligand; 1 µM).
The remaining binding of `O=C(Nc1c[nH]nc1C(=O)NC1CCNCC1)c1cc(F)cc(F)c1` is reported as 100% (FGFR3; binding; competition with immobilised ligand; 1 µM).
The remaining binding of `C[C@@H](c1ccc(-n2cnc3c(N)ncnc32)cc1)N1CCc2nn(C)c(Cc3ccccc3)c2C1=O` is reported as 80% (FGFR3; binding; competition with immobilised ligand; 0.1 µM).
With `COc1cnc(Nc2cccc(S(N)(=O)=O)c2)nc1N1CCN(c2ccccc2)CC1` the remaining binding was 98% (FGFR3; binding; competition with immobilised ligand; 1 µM).
`O=C(c1ccc(Nc2ncc(Cl)c(-c3cc4ccccc4s3)n2)cc1)N1CCC(N2CCCC2)CC1` has a remaining binding of 38% (FGFR3; binding; competition with immobilised ligand; 1 µM).
For `CCCOc1ccc([C@H]2[C@H](C(=O)O)[C@@H](c3ccc4c(c3)OCO4)CN2CC(=O)Nc2c(CC)cccc2CC)cc1`, the remaining binding was 85% (FGFR3 G697C; cell-free assay; competition with immobilised ligand; 1 µM).
With `c1cncc(-c2cccc(Nc3nccc(NC4CCCCC4)n3)c2)c1` the remaining binding was 51% (FGFR3 G697C; binding; competition with immobilised ligand; 10 µM).
With `C[C@@H]1CCN(c2nccc(-c3cnn4ncccc34)n2)C1` the remaining binding was 90% (FGFR3; binding; 1 µM).
For `COCCOc1nc(-c2ccc(Cl)nc2)nc2c1CN(C(=O)c1ncn3ccccc13)CC2`, the remaining binding was 100% (FGFR3 G697C; cell-free assay; competition with immobilised ligand; 0.1 µM).
For `N[C@@H]1CCN(c2nccc(-c3cnn4ncccc34)n2)C1`, the remaining binding was 100% (FGFR3 G697C; binding; 1 µM).
The remaining binding of `C=CC(=O)N1CCC(C(=O)NCC(=O)N2CCN(c3nc(-c4cnc(N)nc4C(F)F)nc(N4CCOCC4)n3)CC2)CC1` is reported as 96% (FGFR3; binding; competition with immobilised ligand; 1 µM).
The remaining binding of `Cn1nc(C(=O)NCc2ccc(C(=O)O)cc2)cc1-c1ccc2[nH]ccc2c1` is reported as 82% (FGFR3 G697C; cell-free assay; competition with immobilised ligand; 0.1 µM).
For `O=C(c1ccc(Nc2nccc(-c3cc4ccccc4s3)n2)cc1)N1CCC(N2CCCC2)CC1`, the remaining binding was 87% (FGFR3; binding; competition with immobilised ligand; 1 µM).
The remaining binding of `O=C1NC(c2ccccn2)Sc2ccccc21` (centres unmarked) is reported as 97% (FGFR3; cell-free assay; competition with immobilised ligand; 1 µM).
`COc1ncc2cc3ccccc3nc2c1C#N` gave a remaining binding of 96% (FGFR3 G697C; cell-free assay; competition with immobilised ligand; 5 µM).
`CN1CCN(c2ccc(Nc3nccc(-c4cccc([N+](=O)[O-])c4)n3)cc2C(F)(F)F)CC1` has a remaining binding of 63% (FGFR3 G697C; binding; 10 µM).
`CSc1cccnc1N1CCN(Cc2nc3ccccc3[nH]2)CC1` has a remaining binding of 100% (FGFR3 G697C; cell-free assay; competition with immobilised ligand; 1 µM).
`CC(C)(C)c1ccc(-c2nc(CBr)nn2-c2cccc(O)c2)cc1` has a remaining binding of 93% (FGFR3; cell-free assay; competition with immobilised ligand; 10 µM).
